Laboratory results published in ChEMBL document CHEMBL1134438, “Stepwise modulation of neurokinin-3 and neurokinin-2 receptor affinity and selectivity in quinoline tachykinin receptor antagonists” (J Med Chem, 2001).

Assays:
Mu-type opioid receptor = Mu-type opioid receptor (Homo sapiens, UniProt P35372); assay: Binding affinity towards human mu-opioid receptors in CHO (Chinese hamster ovary) cell lines; assay type: cell-based
In short: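 CHO cells stably expressing hMOR grown in serum-free suspension culture; membranes made by hypotonic lysis in 10 mM potassium phosphate pH 7.2 with 3 mM MgCl2. Binding run in triplicate at 10 µg/mL protein with 0.4-0.5 nM radioligand for 60 min at 30 °C. Nonspecific binding defined with 10 µM naloxone; filtration and scintillation counting. Duplicate concentration-response curves, n = 3-5 for potent compounds.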

Substance-K receptor [1] = biological target: T1, Substance-K receptor (Homo sapiens, UniProt P21452); assay: Displacement of [125 I]-NKA binding to tachykinin receptor 2 in CHO membranes; assay type: cell membranes
T1 sequence (P21452 whole entry): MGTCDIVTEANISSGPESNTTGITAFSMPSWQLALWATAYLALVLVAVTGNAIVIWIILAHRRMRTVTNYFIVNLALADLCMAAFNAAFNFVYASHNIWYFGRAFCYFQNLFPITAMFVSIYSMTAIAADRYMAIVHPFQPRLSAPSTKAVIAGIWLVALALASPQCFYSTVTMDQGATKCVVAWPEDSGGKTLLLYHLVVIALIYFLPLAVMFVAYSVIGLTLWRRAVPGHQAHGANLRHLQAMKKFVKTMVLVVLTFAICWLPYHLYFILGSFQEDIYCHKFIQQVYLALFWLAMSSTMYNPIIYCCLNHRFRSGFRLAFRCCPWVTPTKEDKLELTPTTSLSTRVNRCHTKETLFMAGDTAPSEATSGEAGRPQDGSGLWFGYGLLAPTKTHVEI
In short: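 hNK-2-CHO crude membranes (~10 µg protein) were incubated with 0.15 nM [125I]-NKA for 90 min at 25 °C in Tris pH 7.4 buffer containing MnCl2, phosphoramidon and ovalbumin. Filtered through GF/C soaked in 0.1% PEI. Nonspecific binding defined with 0.5 µM cold NKA. Ki from IC50 by Cheng-Prusoff; duplicate curves, n = 3-5.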

Neuromedin-K receptor [2] = biological target: T2, Neuromedin-K receptor (Homo sapiens, UniProt P29371); assay: Displacement of [125 I]-[MePhe]-NKB binding to hNK-3-CHO (Chinese hamster ovary) membranes
T2 sequence (P29371 whole entry): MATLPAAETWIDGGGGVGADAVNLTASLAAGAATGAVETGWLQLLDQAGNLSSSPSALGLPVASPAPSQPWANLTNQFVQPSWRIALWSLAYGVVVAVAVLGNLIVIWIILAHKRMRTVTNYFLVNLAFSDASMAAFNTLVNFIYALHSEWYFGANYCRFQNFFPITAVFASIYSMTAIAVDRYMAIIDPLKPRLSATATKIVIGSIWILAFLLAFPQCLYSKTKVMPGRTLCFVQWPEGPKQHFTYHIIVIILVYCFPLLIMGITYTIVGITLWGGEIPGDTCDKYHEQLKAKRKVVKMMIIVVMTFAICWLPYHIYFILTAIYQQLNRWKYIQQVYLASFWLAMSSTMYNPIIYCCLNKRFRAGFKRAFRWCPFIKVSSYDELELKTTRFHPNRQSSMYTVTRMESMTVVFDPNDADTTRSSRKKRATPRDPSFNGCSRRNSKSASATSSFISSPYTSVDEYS
In short: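 hNK-3-CHO crude membranes (~15 µg protein) were incubated with 0.15 nM [125I]-[MePhe7]-NKB in 50 mM Tris pH 7.4, 4 mM MnCl2, 1 µM phosphoramidon, 0.1% ovalbumin for 90 min at 25 °C. Filtered through BSA-presoaked GF/C, then scintillation counted. Nonspecific binding defined with 0.5 µM cold [MePhe7]-NKB. Ki from IC50 by Cheng-Prusoff; duplicates, n = 3-5.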

[3] = Selectivity ratio (hNK-2/hNK-3) of the compound
Neuromedin-K receptor [4] = biological target: T2, Neuromedin-K receptor; assay: (§1) Cellular functional antagonistic activity against NKB-induced [Ca2+] mobilization in HEK cells stably expressing the hNK-3 receptor; assay type: cell-based, HEK293; settings: read-out: pA2 (converted)
[5] = biological target: T3, Neuromedin-K receptor (Homo sapiens) (UniProt P29371); assay: as §1; assay type: cell-based; settings: HEK293
T3 sequence (whole entry): T2 sequence (P29371 whole entry)

Substance-K receptor [6] = biological target: T1, Substance-K receptor; assay: Cellular functional antagonistic activity against NKA-induced [Ca2+] mobilization in HEK cells stably expressing the tachykinin receptor 2; settings: read-out: pA2 (converted)
[7] = biological target: T4, Substance-K receptor (Homo sapiens) (UniProt P21452); assay: as above; settings: HEK293
T4 sequence (whole entry): T1 sequence (P21452 whole entry)

Sequence of Mu-type opioid receptor (P35372 whole entry): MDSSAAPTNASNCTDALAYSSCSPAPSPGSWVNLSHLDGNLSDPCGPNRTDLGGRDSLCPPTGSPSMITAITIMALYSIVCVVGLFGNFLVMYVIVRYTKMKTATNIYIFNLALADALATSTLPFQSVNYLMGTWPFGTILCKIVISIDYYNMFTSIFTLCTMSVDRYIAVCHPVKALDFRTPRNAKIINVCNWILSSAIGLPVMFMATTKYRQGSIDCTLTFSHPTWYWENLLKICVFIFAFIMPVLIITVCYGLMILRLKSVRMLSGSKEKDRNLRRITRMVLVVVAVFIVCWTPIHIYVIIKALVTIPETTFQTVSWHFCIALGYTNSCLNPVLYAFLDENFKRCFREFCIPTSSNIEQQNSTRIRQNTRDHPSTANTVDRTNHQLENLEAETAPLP

Structure (SMILES) | Ki (Mu-type opioid receptor) [nM] | Ki (Substance-K receptor [1]) [nM] | Ki (Neuromedin-K receptor [2]) [nM] | Ratio [3] | Kb (Neuromedin-K receptor [4]) [nM] | Kb [5] [nM] | Kb (Substance-K receptor [6]) [nM] | Kb [7] [nM]
C[C@H](NC(=O)c1c(CN2CCC(N3CCCCC3)CC2)c(-c2ccccc2)nc2ccccc12)C(C)(C)C | ≥ 2000 | 1 | 193 | 0.005 | – | – | – | –
C[C@H](NC(=O)c1c(CN2CCC(N)CC2)c(-c2ccccc2)nc2ccccc12)C1CCCCC1 | 1780 | 33 | 31.2 | 1.1 | – | – | – | –
CC(C)C(=O)N1CCN(Cc2c(-c3ccccc3)nc3ccccc3c2C(=O)N[C@@H](C)C2CCCCC2)CC1 | > 2500 | 1.2 | 1.4 | 0.9 | – | – | – | –
CC[C@H](NC(=O)c1c(CN2CCCCC2)c(-c2ccccc2)nc2ccccc12)c1ccccc1 | > 2500 | 276 | 7 | 39 | – | – | – | –
CC[C@H](NC(=O)c1c(O)c(-c2ccccc2)nc2ccccc12)c1ccccc1 [TALNETANT] | 1860 | – | – | – | – | – | – | –
CC[C@H](NC(=O)c1c(CN2CCC(N3CCCCC3)CC2)c(-c2ccccc2)nc2ccccc12)c1ccccc1 | 919 | 4.6 | 1.5 | 3.1 | – | – | – | –
C[C@H](NC(=O)c1c(CN2CCC(N3CCCCC3)CC2)c(-c2ccccc2)nc2ccccc12)C1CCCCC1 | 1320 | 0.6 | 1.7 | 0.3 | 2 | 2.6 | 10 | 9.9
C[C@H](NC(=O)c1c(CN2CCC(N3CCOCC3)CC2)c(-c2ccccc2)nc2ccccc12)C1CCCCC1 | > 2500 | 0.8 | 0.8 | 1 | – | – | – | –
CC(C)NC(=O)c1c(CN2CCN(C(C)C)CC2)c(-c2ccccc2)nc2ccccc12 | – | 811 | > 12000 | < 0.1 | – | – | – | –

Continued, values first:

Ki (Mu-type opioid receptor) [nM] | Ki (Substance-K receptor [1]) [nM] | Ki (Neuromedin-K receptor [2]) [nM] | Ratio [3] | Kb (Neuromedin-K receptor [4]) [nM] | Kb [5] [nM] | Kb (Substance-K receptor [6]) [nM] | Kb [7] [nM] | Structure (SMILES)
1680 | 172 | 2.2 | 78 | – | – | – | – | CC[C@H](NC(=O)c1c(CN(C)C)c(-c2ccccc2)nc2ccccc12)c1ccccc1
195 | 0.7 | 1.9 | 0.4 | – | – | – | – | CC(C)N1CCN(Cc2c(-c3ccccc3)nc3ccccc3c2C(=O)N[C@@H](C)C2CCCCC2)CC1
120 | 1.5 | 1.2 | 1.2 | – | – | – | – | CC(C)[C@H](NC(=O)c1c(CN2CCN(C(C)C)CC2)c(-c2ccccc2)nc2ccccc12)c1ccccc1
172 | 2.4 | 3.4 | 0.7 | – | – | – | – | C[C@H](NC(=O)c1c(CN2CCNCC2)c(-c2ccccc2)nc2ccccc12)C1CCCCC1
– | 9.2 | 454 | 0.02 | – | – | – | – | CC(C)C(C)NC(=O)c1c(CN2CCN(C(C)C)CC2)c(-c2ccccc2)nc2ccccc12 (centres undefined)
> 2500 | 51.6 | – | 16 | – | – | – | – | CC(C)[C@H](NC(=O)c1c(CN(C)C)c(-c2ccccc2)nc2ccccc12)c1ccccc1
98.6 | – | – | 3.1 | – | – | – | – | CC[C@H](NC(=O)c1c(CN2CCN(C(C)C)CC2)c(-c2ccccc2)nc2ccccc12)c1ccccc1
226 | 4.2 | 1250 | 0.003 | – | – | – | – | CC(C)N1CCN(Cc2c(-c3ccccc3)nc3ccccc3c2C(=O)NC2CCCCC2)CC1
– | 18.5 | 1210 | 0.015 | – | – | – | – | CCC(CC)NC(=O)c1c(CN2CCN(C(C)C)CC2)c(-c2ccccc2)nc2ccccc12
203 | 22.2 | 4.7 | 4.7 | – | – | – | – | CC[C@H](NC(=O)c1c(CN2CCNCC2)c(-c2ccccc2)nc2ccccc12)c1ccccc1
15.8 | 1.6 | 1.2 | 1.3 | – | – | – | – | CC[C@H](NC(=O)c1c(CN2CCN(C3CCCCC3)CC2)c(-c2ccccc2)nc2ccccc12)c1ccccc1
> 2500 | 6.1 | 4.6 | 1.3 | – | – | – | – | C[C@H](NC(=O)c1c(CN2CCOCC2)c(-c2ccccc2)nc2ccccc12)C1CCCCC1
